# High-throughput results from PubChem.
# Sampled rows, rich in hits. Any-hit rate of the full collection: about 3%.
# Cneo AK release: causes C. neoformans cell lysis | adenylate kinase release luminescence, 4 h; normalised: neutral wells 0, clomiphene wells 100 | lysis activity, % at 15 µM | 0.2% of 360,000 active;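 active means mean lysis activity across replicates of at least 80%, whatever share of replicates individually reach that level; inactive means mean lysis activity below 80%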
#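 Schedule: static 4 h at 37 °C with compound, 1 h detection; system: C. neoformans cells; benchmarks: Clomiphene as positive control; buffer or medium: fresh YPD medium; measure: luminescence rise reflecting yeast cell lysis; measured by: luminescent adenylate kinase detection reagent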
# PGC1a acetyl inh: PGC1a acetylation modulation, inhibitor mode | U2OS PGC1a acetylation, AlphaScreen anti-acetyl-lysine; with virally co-expressed GCN5 acetyltransferase | AID 651687 | 0.17% of 350,000 active | inhibition, % at 15.6 µM;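 active means every replicate shows inhibition of at least 40%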
# rRNA inh HTS: selective bacterial rRNA inhibition in E. coli; 1.6% of 350,000 active; GFP signal change (wild-type ribosome), % (test concentration not listed); E. coli WT GFP vs humanized-ribosome RFP mutants, fluorescence, 24 h; stronger effect = lower value; DMSO median 0, no signal -100;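 active means significant combined selectivity score with lowered wild-type GFP, culture density cut under 30%, mutant RFP and density less affected; inactive means any of these conditions unmet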
# SIRT5 inh: inhibitors of human sirtuin-5 desuccinylase; Q9NXA8; Purified SirT5, succinyl-peptide AMC, trypsin-coupled fluorescence; 1.1% of 330,000 active; inhibition, % at 15 µM; in the data active means inhibition above about 15%
# Target sequence (Q9NXA8 whole entry, looked up): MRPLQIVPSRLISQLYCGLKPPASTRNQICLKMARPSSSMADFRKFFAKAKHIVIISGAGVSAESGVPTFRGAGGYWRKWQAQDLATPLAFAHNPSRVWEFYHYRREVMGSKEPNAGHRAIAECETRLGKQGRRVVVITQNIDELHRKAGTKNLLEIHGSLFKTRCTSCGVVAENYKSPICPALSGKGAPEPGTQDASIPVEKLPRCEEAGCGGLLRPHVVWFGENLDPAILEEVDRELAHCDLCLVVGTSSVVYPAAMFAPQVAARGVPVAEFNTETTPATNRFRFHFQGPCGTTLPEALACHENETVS
# S100A4 inh HTS: blocks human S100A4 binding to myosin IIA peptide. P26447. S100A4/TAMRA-MyoIIA peptide fluorescence polarization. inhibition, % at 10.7 µM. 0.14% of 360,000 active;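 active means mean inhibition of at least 70% across replicates, with every replicate also reaching that level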
# Target sequence (P26447 whole entry, looked up): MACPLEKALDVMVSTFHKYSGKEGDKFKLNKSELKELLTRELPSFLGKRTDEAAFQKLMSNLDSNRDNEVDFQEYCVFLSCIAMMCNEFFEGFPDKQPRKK
#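 Compound dosing: one dose per compound; test system: human S100A4 monomer with TAMRA-labelled myosin IIA peptide; probe or stimulus: TAMRA-labelled myosin IIA heavy-chain peptide probe, 5 nM; medium: HEPES buffer with Ca2+, pH 7.2; schedule: 5 min incubation before reading; benchmarks: neutral control DMSO, positive control TFP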
# C2C12 statin: suppressors of simvastatin-induced myotoxicity in C2C12 myotubes | rescue of ATP level, % at 7.49 µM | ATP luminescence, 48 h; scaled: DMSO 0, geranylgeraniol control 100 | 0.78% of 330,000 active;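 active means mean ATP rescue above about 67%, or every replicate alone reaching that limit, limit read from the data, passing the limit was not always enough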;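 further: myotubes were challenged with 10 µM simvastatin during compound exposure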
# A number is an active result; - = inactive; ? = inconclusive; . = no result given; ! = not active in a repeat.
SMILES,Cneo AK release,PGC1a acetyl inh,rRNA inh HTS,SIRT5 inh,S100A4 inh HTS,C2C12 statin
CCOC(=O)C1(CCOc2ccccc2)CCN(Cc2ccc(OCCO)cc2)CC1,-,-,-,22,-,-
CCNC(=O)Nc1ccc2c(c1)C(=O)N(C)[C@@H]1CC[C@H](CC(=O)NCc3ccc(F)cc3)O[C@@H]1CO2,-,-,-,-,-,-
O=C(CSc1nc2ccccc2[nH]1)Nc1ccc2c(c1)OCCO2,-,-,.,.,.,117
CC(=O)c1ccc(NC(=O)c2ccc(CSc3ccccc3)o2)cc1,.,.,-31.2,-,-,.
CCCCn1c(-c2csc(C(C)C)c2)n[nH]c1=S,-,-,-,17,-,-
COc1ccccc1-c1ccc2c(c1)O[C@@H](CN(C)CC1CCOCC1)[C@H](C)CN([C@H](C)CO)S2(=O)=O,-,-,-,16.1,-,-
O=C(NCc1ccc2c(c1)OCO2)C(C(=O)c1ccccc1)n1cc(Cl)ccc1=O (centres undefined),.,.,-,-,-,.
Cn1nnnc1SCC(=O)NCc1cc([N+](=O)[O-])ccc1O,.,.,-,-,-,.
C/C(=N/NS(=O)(=O)c1ccc(C)cc1)c1c(O)c2ccccc2oc1=O,-,-,-,28,-,-
Cc1noc(C)c1S(=O)(=O)N(C)C[C@@H]1Oc2ccc(NS(=O)(=O)c3ccc(Cl)cc3)cc2CC(=O)N([C@H](C)CO)C[C@H]1C,-,-,-,-,-,-
CCC(Sc1nc2n[nH]c(C)c2c(=N)n1-c1cccc(Cl)c1)C(=O)NCCOC (centres undefined),-,-,.,.,.,.
CCN(CC)C(=O)c1sc(NC(=O)C(Sc2ccccc2)c2ccccc2)c(C(=O)OC(C)C)c1C (centres undefined),-,-,.,.,.,101
O=C(Nc1ccc2c(c1)[C@@H]1C[C@@H](CC(=O)N3CCCCC3)O[C@H](CO)[C@@H]1O2)c1cccnc1,-,-,-,-,-,-
COc1ccc(NC(=O)N(C)C[C@@H]2Oc3ncc(C#CC(C)(C)O)cc3C(=O)N([C@H](C)CO)C[C@@H]2C)cc1,-,-,-,-,112,-
CC(=O)Oc1cccc(/C=c2\sc3nc(-c4ccco4)nn3c2=O)c1,.,-,.,.,.,.
COc1cccc(CNC(=O)C[C@@H]2CC[C@@H]3[C@@H](COc4ccc(NC(=O)c5cccs5)cc4C(=O)N3C)O2)c1,-,-,-,-,-,-
C[C@H]1CN=C(Nc2ccccc2)N1CCC1CCCCC1,-,-,-,22,-,-
Cc1cccc(Cn2c(N3CCN(C)CC3)nc3c2c(=O)[nH]c(=O)n3C)c1,-,-,-,.,-,-
CCOc1ccc2[nH]c3c(NCCC(C)C)ncnc3c2c1,-,.,-,-,-,-
CC(C)NC(=O)Nc1cccc2c1O[C@H](CN(C)C)[C@@H](C)CN([C@@H](C)CO)C2=O,-,-,-,-,-,-
C[C@@H]1CN([C@@H](C)CO)C(=O)c2cccc(NC(=O)Nc3ccc(F)cc3)c2O[C@@H]1CN(C)Cc1ccc(C(=O)Nc2ccccc2N)cc1,.,-,-,-,-,.
CCNC(=S)NNC(=O)c1cccn(Cc2ccc(Cl)cc2Cl)c1=O,-,-,-,-,-,82
CC=Cc1ccc2n(c1=O)C[C@@H]1[C@@H](CO)[C@H](C(=O)Nc3ccc(-c4ccccc4)cc3)N(C)[C@H]21 (mixture of isomers),-,.,-,-,-,-
CCCNC(=O)N[C@@H]1C=C[C@H](CC(=O)N2CCN(C)CC2)O[C@H]1CO,-,-,-,-,-,-
O=C(Nc1ccc2c(c1)nc1n2CCN(C2CCCCC2)C1)c1ccco1,-,-,-,-,-,-
SMILES,Cneo AK release,PGC1a acetyl inh,rRNA inh HTS,SIRT5 inh,S100A4 inh HTS,C2C12 statin
COc1ccc(C(=O)NC(=S)Nc2ccc(CN3CCOCC3)cc2)cc1Cl,-,-,-,-,-,-
Cc1nc(N/N=C/c2cccc(F)c2)cc(N2CCOCC2)n1,-,-,-,-,-,-
Cc1noc(C)c1NC(=O)Nc1ccc2c(c1)CC(=O)N([C@H](C)CO)C[C@H](C)[C@@H](CN(C)Cc1ccc(-c3ccccc3)cc1)O2,.,-,-,-,-,?
COc1cc(NC(=O)C(c2ccccc2)c2ccccc2)c(C(=O)O)cc1OC,-,-,-23.6,-,-,-
Cc1[nH]c2ccccc2c1/C=N/Nc1ccccc1[N+](=O)[O-],.,-,-20,-,-,.
Cc1ccc(O)c(NC(=O)CSc2n[nH]c(C)c2[N+](=O)[O-])c1,.,-,-,.,-,.
CSc1ccccc1NC(=O)CSc1n[nH]c(C)c1[N+](=O)[O-],.,-,-30,-,-,-
Cc1ccc(S(=O)(=O)N(C)C[C@@H]2OCCCC[C@H](C)Oc3ccc(NC(=O)C4CCCCC4)cc3C(=O)N([C@H](C)CO)C[C@H]2C)cc1,-,-,-,.,.,-
CCCCCCOc1ccc(C(CC(=O)NC)C(=O)O)cc1 (centres undefined),-,-,-,-,-,-
CCOC(=O)N1CCN(C(=O)C(c2ccccc2)c2ccccc2)CC1,.,-,.,.,.,115
Cc1ccc(C2=C(CC(=O)O)C(=O)CC2)cc1,-,.,.,.,.,.
Cn1c(SCC(=O)N2CCN(C(=O)c3ccco3)CC2)nnc1-c1ccc(NS(C)(=O)=O)cc1,-,-,-,-,-,98
Cn1c(=O)c2c(ncn2CC(=O)NCc2cccnc2)n(C)c1=O,-,-,.,.,.,106
C[C@H]1CN([C@@H](C)CO)C(=O)Cc2cc(NS(=O)(=O)c3ccc(F)cc3)ccc2O[C@@H]1CN(C)S(=O)(=O)c1ccc(F)cc1,98,-,-,-,-,-
COCCN=C1Sc2nc3c(C)cccc3cc2CN1Cc1ccco1,-,-,.,.,.,113.8
CCc1ccccc1OCC(=O)NNCC(=O)Nc1cccc(C#N)c1,-,-,-20,-,-,-
CCOC(=O)c1sc(-c2ccc(Cl)cc2Cl)nc1O,.,.,-29,-,-,.
C[C@@H]1CN([C@@H](C)CO)C(=O)c2cccc(NS(=O)(=O)c3cn(C)cn3)c2O[C@H]1CN(C)Cc1ccc(C(F)(F)F)cc1,-,-,-,21,-,-
C[C@H](CO)N1C[C@H](C)[C@H](CN(C)Cc2ccccc2)Oc2ncc(C#CCN(C)C)cc2C1=O,-,-,-,19!,-,-
